Measurements reported in ChEMBL document CHEMBL2093137, “WHO-TDR NTD Screening”.
≈ marks a conversion by molar mass, not a printed value.

Key:
[1] = test system: Onchocerca lienalis; experiment: WHO-TDR: Onchocerciasis; assay type: functional; set-up: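 at 12.5 µM on microfilariae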
In short: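 Microfilariae of Onchocerca ochengi or Onchocerca lienalis, animal pathogens standing in for the human parasite, were exposed to compounds in a whole-organism screen. The compounds came from a 10,000-compound diverse Life Chemicals library filtered for drug-likeness and reactive groups. Results are expressed as percent inhibition and IC50.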

[2] = test system: Schistosoma mansoni; experiment: WHO-TDR: Schistosomiasis; assay type: functional; set-up: concentration or dose not given beside the values
In short: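 In this whole-organism assay, larval and/or adult worms of Schistosoma mansoni (Puerto Rican strain) were exposed to compounds from a diverse Life Chemicals library of 10,000 members. A reference drug served as positive control. Activity is stated as percent inhibition and IC50.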

[3] = test system: Leishmania infantum; experiment: WHO-TDR: Leishmaniasis; assay type: functional, organism-based, Mus musculus; conditions: Macrophage
In short: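 Intracellular amastigotes of Leishmania infantum MHOM/MA(BE)/67, hosted in murine peritoneal macrophages, were exposed to compounds from a 10,000-member diverse library supplied by Life Chemicals. The library had been filtered for drug-likeness and reactive groups. The reported IC50 expresses antiparasitic potency.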

[4] = WHO-TDR: Cytotoxicity; assay type: toxicity, cell-based; conditions: human, MRC5 cells
[5] = test system: Trypanosoma cruzi; experiment: WHO-TDR: Chagas disease; assay type: functional, organism-based, Homo sapiens; conditions: MRC5
In short: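 Intracellular amastigotes of the Trypanosoma cruzi Tulahuen CL2 beta-galactosidase strain, grown in MRC-5SV2 human lung fibroblast host cells, were tested in a whole-organism screen. The compounds came from a 10,000-member diverse Life Chemicals library that had been filtered for drug-likeness and reactive groups. Previously published standard procedures were followed, with a reference drug as positive control, and potency is reported as IC50.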

[6] = test system: Trypanosoma brucei brucei; experiment: WHO-TDR: Human African Trypanosomiasis (HAT); assay type: functional, organism-based; conditions: Squib-427
In short: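 In this whole-organism screen, the target was the bloodstream form of Trypanosoma brucei, strain Squib 427. A diverse set of 10,000 compounds from Life Chemicals, previously filtered for drug-likeness and reactive groups, was assayed by standard published procedures using reference drugs as positive controls. Each value is an IC50 for antiparasitic potency.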

[7] = test system: Brugia malayi; experiment: WHO-TDR: Lymphatic Filariasis; assay type: functional; set-up: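 tested at 10 µM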
In short: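 In a whole-organism assay, Brugia malayi microfilariae were screened against a diverse Life Chemicals library that had been filtered for drug-likeness and reactive groups. That library comprised 10,000 compounds. Activity is expressed as percent inhibition and as IC50.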

[8] = test system: Plasmodium falciparum K1; experiment: WHO-TDR: Malaria; assay type: functional, organism-based, Homo sapiens; conditions: Erythrocyte
In short: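 Previously published standard procedures, including a reference drug as positive control, were used to screen whole Plasmodium falciparum K1 parasites inside human red blood cells. IC50 is the measure of antiplasmodial potency. The compounds were a 10,000-member diverse Life Chemicals library.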

Structure (SMILES) | % Inhibition [1] | % Inhibition [2] | IC50 [3] | IC50 [4] | IC50 [5] | IC50 [6] | % Inhibition [7] | IC50 [8]
COc1ccc(-c2ccc(OCCNS(=O)(=O)c3ccc(Cl)s3)nn2)cc1 | 33.3% | 0% | > 12.8 µg/mL | 5.41 µg/mL (≈ 12.7 µM) | 0.788 µg/mL (≈ 1.85 µM) | > 12.8 µg/mL | 0% | > 12.8 µg/mL
CS(=O)(=O)c1ccc(CC(=O)Nc2nc(-c3ccc(Cl)s3)cs2)cc1 | 11.35% | 0% | 4.01 µg/mL (≈ 9.71 µM) | 1.53 µg/mL (≈ 3.7 µM) | 0.575 µg/mL (≈ 1.39 µM) | > 12.4 µg/mL | 0% | > 12.4 µg/mL
COc1ccc(Nc2nc(Nc3ccccc3OC)nc(N3CCOCC3)n2)cc1 | 0% | 0% | 4.32 µg/mL (≈ 10.6 µM) | 2.08 µg/mL (≈ 5.1 µM) | 3.98 µg/mL (≈ 9.74 µM) | 0.422 µg/mL (≈ 1.03 µM) | 0% | 1.19 µg/mL (≈ 2.91 µM)
Cc1cccc(Nc2nc(Nc3ccc4c(c3)OCO4)nc(N3CCOCC3)n2)c1 | 0% | 0% | 4.3 µg/mL (≈ 10.6 µM) | 1.82 µg/mL (≈ 4.49 µM) | 2.05 µg/mL (≈ 5.03 µM) | 0.42 µg/mL (≈ 1.03 µM) | 0% | 1.06 µg/mL (≈ 2.62 µM)
CCN(CC)CCSc1ccc(-c2ccc(Cl)cc2)nn1 | 0% | 0% | > 9.66 µg/mL | > 9.66 µg/mL | > 9.66 µg/mL | > 9.66 µg/mL | 0% | 0.368 µg/mL (≈ 1.14 µM)
CS(=O)(=O)NCC(c1ccco1)S(=O)(=O)c1ccc(Cl)cc1 (configuration not stated) | 6.7% | 0% | > 10.9 µg/mL | > 10.9 µg/mL | 0.513 µg/mL (≈ 1.41 µM) | 10.9 µg/mL (≈ 30 µM) | 33.33% | > 10.9 µg/mL
COc1ccc(-c2ccc(NS(=O)(=O)c3ccc(Cl)s3)cc2)nn1 | 0% | 0% | 1.09 µg/mL (≈ 2.85 µM) | > 11.5 µg/mL | > 11.5 µg/mL | > 11.5 µg/mL | 16.67% | > 11.5 µg/mL
O=C(/C=C/c1cccs1)N(CCCN1CCOCC1)c1nc2ccccc2s1 | 16.32% | 0% | 1.98 µg/mL (≈ 4.79 µM) | > 13.5 µg/mL | 4.43 µg/mL (≈ 10.7 µM) | 4.37 µg/mL (≈ 10.6 µM) | 0% | 10.5 µg/mL (≈ 25.3 µM)
COc1ccccc1-c1nnc(NC(=O)c2ccc(S(=O)(=O)N(C)Cc3ccco3)cc2)o1 | 0% | 0% | 9.57 µg/mL (≈ 20.4 µM) | 5.89 µg/mL (≈ 12.6 µM) | 0.511 µg/mL (≈ 1.09 µM) | 4.55 µg/mL (≈ 9.71 µM) | 0% | 10.2 µg/mL (≈ 21.8 µM)
CC(C)(C)c1ccc(C(=O)Nc2sccc2C(N)=O)cc1 | 13.3% | 0% | 1.95 µg/mL (≈ 6.46 µM) | 4.3 µg/mL (≈ 14.2 µM) | 2.41 µg/mL (≈ 7.98 µM) | 0.633 µg/mL (≈ 2.09 µM) | – | 2.68 µg/mL (≈ 8.87 µM)
CCNc1cc(C)nc(Nc2ccc(NS(=O)(=O)c3ccc4nc(C)sc4c3)cc2)n1 | 33.4% | 58.3% | > 13.6 µg/mL | 0.543 µg/mL (≈ 1.19 µM) | 0.404 µg/mL (≈ 0.889 µM) | 4.31 µg/mL (≈ 9.49 µM) | – | 1.18 µg/mL (≈ 2.6 µM)
COc1ccc(CCNC(=O)CSc2nnc(NC(=O)c3cc(Cl)ccc3Cl)s2)cc1OC | 13.3% | 8.3% | 4.54 µg/mL (≈ 8.61 µM) | 0.526 µg/mL (≈ 0.997 µM) | 0.239 µg/mL (≈ 0.452 µM) | 0.352 µg/mL (≈ 0.668 µM) | – | 0.398 µg/mL (≈ 0.755 µM)
CN(C)CCCN(C(=O)Cc1ccccc1)c1nc2ccc(F)cc2s1 | 0% | 58.3% | 3.96 µg/mL (≈ 10.7 µM) | 3.81 µg/mL (≈ 10.3 µM) | 4.16 µg/mL (≈ 11.2 µM) | 0.382 µg/mL (≈ 1.03 µM) | – | 0.609 µg/mL (≈ 1.64 µM)
C#CCn1/c(=N/C(=O)CN2C(=O)c3ccccc3C2=O)sc2c3ccccc3ccc21 | 13.3% | 0% | 0.413 µg/mL (≈ 0.971 µM) | > 11.4 µg/mL | > 11.4 µg/mL | > 11.4 µg/mL | – | > 11.4 µg/mL
O=C(Cc1ccc(Cl)cc1)Nc1cccc(-c2nc3cccnc3s2)c1 | 66.7% | 58.3% | 0.369 µg/mL (≈ 0.971 µM) | > 11.4 µg/mL | > 11.4 µg/mL | > 11.4 µg/mL | – | > 11.4 µg/mL
CCOc1ccc(C(=O)Nc2nc3c(Cl)ccc(Cl)c3s2)cc1 | 33.34% | 100% | > 11 µg/mL | > 11 µg/mL | > 11 µg/mL | > 11 µg/mL | – | > 11 µg/mL
CN(C(=O)CN1CC(=O)Oc2ccccc21)c1ccc(O)cc1 | 20% | 0% | 3.03 µg/mL (≈ 9.71 µM) | 2.96 µg/mL (≈ 9.49 µM) | 0.548 µg/mL (≈ 1.75 µM) | 2.66 µg/mL (≈ 8.52 µM) | – | 2.22 µg/mL (≈ 7.11 µM)
Cc1cc(NC(=O)CSc2ccc3nnc(-c4cccs4)n3n2)no1 | 6.7% | 0% | 4.29 µg/mL (≈ 11.5 µM) | > 11.2 µg/mL | 4.97 µg/mL (≈ 13.4 µM) | > 11.2 µg/mL | – | 0.155 µg/mL (≈ 0.416 µM)
Cc1onc(-c2ccccc2Cl)c1C(=O)Nc1nnc(SCC(=O)Nc2ccc3c(c2)OCO3)s1 | 13.3% | 0% | 0.791 µg/mL (≈ 1.49 µM) | 2.1 µg/mL (≈ 3.96 µM) | 3.2 µg/mL (≈ 6.05 µM) | 0.483 µg/mL (≈ 0.911 µM) | – | 1.16 µg/mL (≈ 2.2 µM)
NC(=O)c1ccc(NC(=O)c2c[nH]c(=O)n(-c3ccc(F)cc3)c2=O)cc1 | 0% | 0% | 0.358 µg/mL (≈ 0.971 µM) | > 11 µg/mL | > 11 µg/mL | > 11 µg/mL | – | > 11 µg/mL
CN(C)CCCN(C(=O)CCOc1ccccc1)c1nc2cc3c(cc2s1)OCO3 | 0% | 75% | 0.451 µg/mL (≈ 1.05 µM) | 3.34 µg/mL (≈ 7.81 µM) | 0.433 µg/mL (≈ 1.01 µM) | 4.51 µg/mL (≈ 10.5 µM) | – | 1.72 µg/mL (≈ 4.01 µM)
CCOC(=O)c1c(NC(=O)C(C)n2c(-n3nc(C)cc3C)nc(CC)cc2=O)sc2c1CCC2 (configuration not stated) | 0% | 0% | 4.7 µg/mL (≈ 9.71 µM) | > 14.5 µg/mL | 0.57 µg/mL (≈ 1.18 µM) | 4.64 µg/mL (≈ 9.6 µM) | – | 2.96 µg/mL (≈ 6.11 µM)
COc1ccccc1N1CCN(C(CNS(=O)(=O)c2c(C)cc(C)cc2C)c2cccnc2)CC1 (configuration not stated) | 86.7% | 0% | > 14.8 µg/mL | > 14.8 µg/mL | 0.929 µg/mL (≈ 1.88 µM) | 4.8 µg/mL (≈ 9.71 µM) | – | 0.78 µg/mL (≈ 1.58 µM)
O=C(CSc1nnc(NC(=O)COc2ccc(Cl)cc2)s1)NCc1ccco1 | 6.7% | 0% | 0.467 µg/mL (≈ 1.06 µM) | 0.462 µg/mL (≈ 1.05 µM) | 0.408 µg/mL (≈ 0.93 µM) | 0.428 µg/mL (≈ 0.975 µM) | – | 1.44 µg/mL (≈ 3.28 µM)
